Assay outcomes as filed in PubChem.
UPR XBP1 act – activators of adaptive arm of unfolded protein response (XBP1); CHO-XBP1 luciferase reporter, IRE1-XBP1 UPR activation, luminescence; percent of tunicamycin response, DMSO as zero; activation, % at 20 µM; 0.33% of 330,000 active;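 active = versus positive control, 20 µM dose yields 30% or more activation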;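 also: 100% = tunicamycin at 10 µg/mL and 0% = DMSO only wells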
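Assay system: CHO-XBP1 luciferase reporter cells; Schedule: 6 h treatment, 37 °C; Detection: glow luminescence from Steady-Glo reagent; Benchmarks: high control tunicamycin 10 µg/mL final, low control DMSO vehicle only.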
Cardio protect – modulators protecting cardiomyocytes from myocardial damage; H9c2 cardiomyocytes, H2O2 injury protection, ATPLite, 2 h; protection from H2O2 cell death, % at 20 µM; 0.63% of 360,000 active;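 active = compounds giving at least 50% protection of heart cells from peroxide-induced death in the single-dose screen, raw or plate-pattern-corrected value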;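 also: 0% = DMSO wells with peroxide and 100% = DMSO wells without peroxide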
CHOP inh – CHOP inhibition in unfolded protein response; inhibition, % at 10 µM; 3.8% of 220,000 active; CHO-K1 CHOP-promoter luciferase, tunicamycin-induced, 15-18 h; AID 2732;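 active = compounds that reduced the stress-induced luciferase reporter signal by more than about 70% of percent inhibition, limit read from the data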;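 also: 0% = tunicamycin plus vehicle and 100% = wells without tunicamycin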
hiPSC survival – increases survival of single human iPS cells; hiPSC single-cell survival, ATPlite luminescence; 100% = ROCK inhibitor wells, 0% = DMSO; survival enhancement, % at 20 µM; 0.044% of 360,000 active; AID 602274; in the data active = survival enhancement above about 18%;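 also: cells exposed to compounds for 16 hours before the ATP read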
UPR CHOP act – activators of apoptotic arm of unfolded protein response (CHOP). 0.34% of 330,000 active. CHO-CHOP luciferase reporter, UPR activation, luminescence; percent of tunicamycin response over DMSO baseline. activation, % at 10 µM;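 active = at 10 µM dose, activation of 40% or more, normalized to positive control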;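 also: 100% = tunicamycin at 10 µg/mL and 0% = DMSO alone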
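Test system: CHO-CHOP cells, stable luciferase reporter of PERK-eIF2a-CHOP signalling | Quantity: 500 CHO-CHOP cells per well | Buffer or medium: F12 plus 10% serum | Compound dosing: 10 µM single point, 0.5% DMSO | Schedule: 6 h compound treatment, 37 °C | Signal: Luciferase luminescence | Control set: Tunicamycin high control, DMSO low control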
CHOP inh conf – confirmation of CHOP induction inhibitors | 45% of 2,100 active | shares compounds with CHOP inh | CHO-CHOP promoter luciferase reporter, tunicamycin-induced, luminescence | inhibition, % at 10 µM | AID 504437;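 active = mean of three repeat readings of reporter signal inhibition above a set limit, cut at about 70% in these data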;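 also: 0% = tunicamycin plus vehicle and 100% = wells lacking tunicamycin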
Numbers without * were called inactive; . = no result shown. Many of the other results were omitted from the sample, so hits are more common in it than they were.

SMILES | UPR XBP1 act | Cardio protect | CHOP inh | hiPSC survival | UPR CHOP act | CHOP inh conf
N#CC1=C(SCC(=O)NC2CC2)NC(=O)C(C#N)C12CCCCC2 (stereo not given) | -2 | -1 | -11 | -2 | 0 | .
N#CC1=C(N)C2=CCCC[C@H]2[C@H](c2ccc(Br)cc2)C1(C#N)C#N | . | -14 | 99* | 4 | . | 24
CNC(=O)c1c(NC(=O)c2cc(-c3cc(C)c(C)cc3O)n[nH]2)sc2c1CCCC2 | 50* | . | 103* | . | 17 | -6
CCOC(=O)C1(C)CCCN1C(=O)c1cccs1 (stereo not given) | . | 11 | . | -2 | . | .
COCc1nnc(NC(=O)CCN2C(=O)c3ccccc3C2=O)s1 | 1 | 6 | 99* | -2 | -3 | 10
Cc1ccc(Sc2ccc(/C=N/O)cc2[N+](=O)[O-])cc1 | -1 | -6 | 101* | 4 | -2 | 20
Clc1nssc1=Nc1ccc(Br)cc1 | . | -37 | 106* | -1 | . | 131*
O=C(N/N=C/c1ccc2c(c1)OCO2)c1sc2cc(Cl)ccc2c1Cl | -1 | -4 | 25 | 4 | 1 | .
CC(C)(C)C1CCC(C(=O)OCC(=O)c2ccc[nH]2)CC1 (stereo not given) | -2 | -9 | 101* | -1 | 4 | 100*
CCCC(=O)N1CCN(c2ccc(NC(=O)c3cc4ccccc4o3)cc2Cl)CC1 | -8 | 0 | . | 0 | -6 | 109*
O=C(C[C@H]1C[C@H]2c3cc(NS(=O)(=O)c4ccc(F)cc4)ccc3O[C@H]2[C@H](CO)O1)NCc1ccncc1 | . | 11 | . | 2 | . | .
COc1ccc(Nc2nc3ccccc3n3nnnc23)cc1 | 5 | 32 | 32 | 0 | 0 | .
CCCCc1nc(N2CCOCC2)c(C#N)c2c1COC(C)(C)C2 | -1 | 5 | 1 | -2 | 0 | .
CCOC(=O)c1cnc(-c2ccccc2)nc1Oc1ccc(Cl)c(Cl)c1 | -6 | -25 | 1 | 0 | -2 | .
O=C(CC1SC(=Nc2ccc(OC(F)F)cc2)N(CCN2CCOCC2)C1=O)Nc1ccc(F)cc1F (stereo not given) | -2 | 6 | 27 | -1 | -2 | .
CCOC(=O)c1c(NC(=O)CSc2c[nH]c3ccccc23)sc2c1CCC2 | -2 | -17 | 49 | 2 | 2 | .
O=C(Oc1oc(-c2ccco2)nc1C=Nc1ccccc1)c1ccoc1 | 2 | -8 | 109* | -1 | 2 | -5
Cc1ccc(-n2nc(C)c3c2OC(N)=C(C#N)C3c2ccncc2)cc1 (stereo not given) | 0 | 2 | 1 | 4 | 16 | .
O=C(NNC(=O)c1cccc2ccccc12)c1ccc(-c2ccccc2)cc1 | -4 | -11 | 98* | -1 | 1 | 82*
CCc1nc2c(OCCOC)cccn2c1N(C)C(=O)Nc1ccccc1OC | . | 3 | . | -3 | . | .
CC(C)C[C@H](NC(=O)c1nc[nH]c1C(=O)NCC(=O)OC(C)(C)C)C(=O)OCc1ccccc1 | 1 | -11 | 101* | -1 | -2 | 114*
CC(C)(C)n1c(O)c2n(c1=O)Cc1ccccc1N=C2c1ccccc1 | . | 6 | . | -1 | . | .
OCC[C@H]1NCc2cc(CO)cc(-c3ccccc3)c21 | . | 4 | . | 2 | . | .
Nc1nnnn1/N=C/c1cccc(Oc2ccccc2)c1 | 8 | 0 | -24 | 1 | 0 | .
CCN(CC)C(=O)c1cccc(-c2csc(C(C)(O)c3ccc(F)c(F)c3)n2)c1 (stereo not given) | . | -13 | . | -2 | . | .
SMILES | UPR XBP1 act | Cardio protect | CHOP inh | hiPSC survival | UPR CHOP act | CHOP inh conf
Cc1cc(C)c(NC(=O)CSc2nc3ccc(NC(=O)CSc4nnnn4-c4ccccc4)cc3s2)c(C)c1 | 5 | -6 | 98* | -1 | 2 | 38
CCN(CC)c1ncnc2c1ncn2Cc1c(Cl)cccc1Cl | 1 | -14 | 6 | -2 | 0 | .
O=C(CCc1nc2ccccc2c(=O)[nH]1)Nc1cc(Cl)ccc1N1CCCC1 | 0 | 38 | . | 1 | 0 | .
Cc1ccc(S(=O)(=O)/N=C2/C=C(Sc3ncn[nH]3)C(=O)c3ccccc32)cc1 | . | -11 | 108* | -2 | . | 108*
CC(C)c1ccccc1NC(=O)Cn1c(/C=C/c2ccccc2)nc2ccccc21 | 32* | . | 99* | . | 12 | 101*
CCOC(=O)C1(CCc2ccccc2)CCN(C(=O)Cc2nonc2C)CC1 | 4 | 0 | 103* | 3 | 4 | -38
CCCCCCCCN1C(=O)[C@H](CC(=O)N2CCOCC2)C[C@@]2(C(=O)OC)CCCCC=C12 | . | . | . | 0 | . | .
CC(C)(C)OC(=O)NCCc1onc(-c2ccccc2F)c1C(=O)O | . | 5 | . | 0 | . | .
COc1ccccc1CCC(=O)NNC(=O)Cn1nc(C)cc1C | . | 5 | . | 0 | . | .
CC(=O)Nc1ccc(S(=O)(=O)NCCNS(=O)(=O)c2ccc(NC(C)=O)cc2)cc1 | -3 | 2 | . | 0 | 1 | .
COc1ccc(C(=O)OCC(=O)c2c(N)n(C)c(=O)n(C)c2=O)c(OC)c1OC | 3 | 9 | . | 0 | 0 | .
COc1cc(/C=N/n2cnc3c(sc4nc(C)cc(C)c43)c2=O)ccc1O | 13 | . | -36 | . | 36 | .
O=[N+]([O-])c1ccc(Sc2nc3ccccc3o2)c([N+](=O)[O-])c1 | -5 | -22 | 109* | -5 | -2 | 122*
O=C(/C=C/c1cn(-c2ccccc2)nc1-c1cccnc1)N1CCCC1 | . | 48 | -26 | 3 | . | .
COc1ccc2c(Cl)c(C(=O)N/N=C/c3ccc4c(c3)OCO4)sc2c1 | 1 | -5 | 107* | -3 | 0 | 45
Cc1cccc2sc(=S)[nH]c12 | . | -8 | . | 0 | . | .
Cc1ccc2nc(/C(C#N)=C\c3ccc(Oc4ccc([N+](=O)[O-])cn4)cc3)[nH]c2c1 | . | -9 | 97* | 0 | . | 37
O=C(CC(NC(=O)c1ccccc1)c1ccccc1)Nc1cccc2ccccc12 (stereo not given) | -1 | 1 | 104* | 0 | -1 | 1
CCCCN(C(=O)Cc1coc2cc(C)c(C)cc12)c1c(N)n(Cc2ccccc2)c(=O)[nH]c1=O | 2 | 0 | . | 0 | 0 | .
CC1=CN2C(=N)/C(=C/c3ccc([N+](=O)[O-])o3)C(=O)N=C2S1 | . | -8 | 107* | -1 | . | 29
FC(F)(F)c1ccc(/C=N/NC(=S)NC2CCCCC2)cc1 | -1 | -16 | 106* | 2 | -1 | 108*
Cc1cccc(Nc2cc(C)nc3ccccc23)c1 | -6 | -6 | . | 0 | 0 | .
COC(=O)c1ccc2c(c1)C(C)(C)C(/C=C/c1ccccc1O)=[N+]2C | -6 | -19 | 108* | 1 | -9 | 120*
N#Cc1ccc(CN2CCN(C(=O)C3CC(=O)N(c4ccc5c(c4)OCCO5)C3)CC2)cc1 (stereo not given) | . | -4 | . | -2 | . | .
COc1ccc([C@H]2Oc3cc(O)cc(O)c3C(=O)C2[C@@H]2C(=O)c3c(O)cc(O)cc3O[C@@H]2c2ccc(OC)cc2)cc1 (stereo not given in full) | 3 | . | 105* | . | 2 | 111*
